Measurements from ChEMBL document CHEMBL5244249, “Discovery of tofacitinib derivatives as orally active antitumor agents based on the scaffold hybridization strategy” (Eur J Med Chem, 2020).
Calls of active or inactive are those of the source. The rule behind the calls is not given here.

Tests used:
[1] = Activation of MAPK pathway in human MGC-803 cells assessed as change in JNK total expression at 5 to 10 uM incubated for 24 hrs by Western blot analysis; type: cell-based; settings: dose 5-10 µM
MGC-803 [2] = experiment: Induction of apoptosis in human MGC-803 cells assessed as activation of cytochrome C release from mitochondria to cytoplasm incubated for 24 hrs by Western blot analysis; type: functional, cell-based; settings: dose 5-10 µM
How it was run: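 After 24 h exposure of MGC-803 cells, Bcl-2, Mcl-1, Bax and cytochrome c release assessed by Western blot with band quantitation; mean ± SD from three independent experiments.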

MGC-803 [3] = experiment: Cell cycle arrest in human MGC-803 cells assessed as G0/G1 phase cells at 5 uM incubated for 24 hrs by RNase/PI staining based flow cytometric analysis (reference value: 54.99%); type: functional
MGC-803 [4] = experiment: Cell cycle arrest in human MGC-803 cells assessed as S phase cells at 10 uM incubated for 24 hrs by RNase/PI staining based flow cytometric analysis (reference value: 27.1%); type: functional
MGC-803 [5] = experiment: Cell cycle arrest in human MGC-803 cells assessed as G2/M phase cells at 5 uM incubated for 24 hrs by RNase/PI staining based flow cytometric analysis (reference value: 15.11%); type: functional
MGC-803 [6] = experiment: Induction of apoptosis in human MGC-803 cells assessed as necrotic cells at 5 uM incubated for 24 hrs by Annexin V-FITC/PI staining based flow cytometric analysis (reference value: 2.0 %); type: functional
MGC-803 [7] = experiment: Cell cycle arrest in human MGC-803 cells assessed as G2/M phase cells at 7.5 uM incubated for 24 hrs by RNase/PI staining based flow cytometric analysis (reference value: 15.11%); type: functional
MGC-803 [8] = experiment: Induction of apoptosis in human MGC-803 cells assessed as nuclear fragmentation at 5 to 10 uM incubated for 24 hrs by Hoechst 33342 staining based fluorescence microscopic analysis; type: functional, cell-based; settings: dose 5-10 µM
How it was run: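 MGC-803 cells treated at 0, 5, 7.5 and 10 μM; cell morphology and nuclear morphology (fragmentation, condensation) examined by staining and imaging; three independent experiments, mean ± SD.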

MGC-803 [9] = experiment: Induction of apoptosis in human MGC-803 cells assessed as necrotic cells at 7.5 uM incubated for 24 hrs by Annexin V-FITC/PI staining based flow cytometric analysis (reference value: 2.0 %); type: functional
MGC-803 [10] = experiment: Cell cycle arrest in human MGC-803 cells assessed as G0/G1 phase cells at 10 uM incubated for 24 hrs by RNase/PI staining based flow cytometric analysis (reference value: 54.99%); type: functional
MGC-803 [11] = experiment: Induction of mitochondrial dysfunction in human MGC-803 cells assessed as upregulation of cleaved caspase-7 expression at 5 to 10 uM incubated for 24 hrs by Western blot analysis; type: functional, cell-based; settings: dose 5-10 µM
How it was run: (§1)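 Western blot of caspase 9, 3, 7, PARP and γH2A.X in MGC-803 lysates after 24 h exposure to 5, 7.5 or 10 μM; band quantitation; mean ± SD from three independent experiments.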

MGC-803 [12] = experiment: Cell cycle arrest in human MGC-803 cells assessed as G2/M phase cells at 10 uM incubated for 24 hrs by RNase/PI staining based flow cytometric analysis (reference value: 15.11%); type: functional
BGC-823 = experiment: Antiproliferative activity against human BGC-823 cells assessed as inhibition of cell growth incubated for 72 hrs by MTT assay; type: functional, cell-based; settings: BGC-823, 72 h
How it was run: (§2)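 Antiproliferative screen in gastric cancer lines MGC-803, HGC-27 and BGC-823 by MTT assay; IC50 reported as mean ± SD.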

MGC-803 [13] = experiment: Induction of mitochondrial dysfunction in human MGC-803 cells assessed as upregulation of cleaved PARP expression at 5 to 10 uM incubated for 24 hrs by Western blot analysis; type: functional, cell-based; settings: dose 5-10 µM; how it was run: as §1
MGC-803 [14] = experiment: Induction of apoptosis in human MGC-803 cells assessed as late apoptotic cells at 10 uM incubated for 24 hrs by Annexin V-FITC/PI staining based flow cytometric analysis (reference value: 3.8 %); type: functional
MGC-803 [15] = experiment: Induction of apoptosis in human MGC-803 cells assessed as viable cells at 7.5 uM incubated for 48 hrs by Annexin V-FITC/PI staining based flow cytometric analysis (reference value: 96.7 %); type: functional; settings: read-out: Activity
[16] = Toxicity in SCID mouse xenografted with human MGC-803 cells assessed as effect on liver at 12.5 to 25 mg/kg, IG administered for 21 days by H&E staining based histopathological analysis; type: organism-based; settings: in vivo, po, 504 h, dose 12.5-25 mg/kg, time 21 day
How it was run: (§3)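 SCID mice bearing subcutaneous MGC-803 xenografts (right side) dosed with 12.5 or 25 mg/kg over 21 days, 0.5% CMC-Na vehicle as control; body weight and tumor size monitored periodically; major organs examined histopathologically at end; means ± SD.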

MGC-803 [17] = experiment: Induction of apoptosis in human MGC-803 cells assessed as viable cells at 5 uM incubated for 48 hrs by Annexin V-FITC/PI staining based flow cytometric analysis (reference value: 96.7 %); type: functional; settings: read-out: Activity
MGC-803 [18] = experiment: Cell cycle arrest in human MGC-803 cells assessed as G0/G1 phase cells at 7.5 uM incubated for 24 hrs by RNase/PI staining based flow cytometric analysis (reference value: 54.99%); type: functional
[19] = Toxicity in SCID mouse xenografted with human MGC-803 cells assessed as effect on kidney at 12.5 to 25 mg/kg, IG administered for 21 days by H&E staining based histopathological analysis; type: organism-based; settings: in vivo, po, 504 h, dose 12.5-25 mg/kg, time 21 day; how it was run: as §3
MGC-803 [20] = experiment: Induction of apoptosis in human MGC-803 cells assessed as necrotic cells at 7.5 uM incubated for 48 hrs by Annexin V-FITC/PI staining based flow cytometric analysis (reference value: 0.3 %); type: functional
MGC-803 [21] = experiment: Inhibition of cell migration in human MGC-803 cells incubated for 24 hrs by wound healing assay; type: functional, cell-based; settings: dose 5-10 µM
How it was run: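 Wound-healing scratch assay in MGC-803 monolayers; 24 h exposure to 0, 5, 7.5 or 10 μM; migration quantified; three independent experiments, mean ± SD.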

MGC-803 [22] = experiment: Induction of mitochondrial dysfunction in human MGC-803 cells assessed as increase in green fluorescence intensity at 7.5 uM incubated for 24 hrs by JC-1 staining based fluorescence microscopic analysis (reference value: 9.9%); type: functional
MGC-803 [23] = experiment: Induction of mitochondrial dysfunction in human MGC-803 cells assessed as downregulation of procaspase-7 expression at 5 to 10 uM incubated for 24 hrs by Western blot analysis; type: functional, cell-based; settings: dose 5-10 µM; how it was run: as §1
MGC-803 [24] = experiment: Induction of mitochondrial dysfunction in human MGC-803 cells assessed as upregulation of cleaved caspase-9 expression at 5 to 10 uM incubated for 24 hrs by Western blot analysis; type: functional, cell-based; settings: dose 5-10 µM; how it was run: as §1
MGC-803 [25] = experiment: Antiproliferative activity against human MGC-803 cells assessed as inhibition of cell growth incubated for 72 hrs by MTT assay; type: functional, cell-based; settings: MGC-803, 72 h; how it was run: as §2
[26] = Activation of MAPK pathway in human MGC-803 cells assessed as change in p38 total expression at 5 to 10 uM incubated for 24 hrs by Western blot analysis; type: cell-based; settings: dose 5-10 µM
MGC-803 [27] = experiment: Cell cycle arrest in human MGC-803 cells assessed as S phase cells at 7.5 uM incubated for 24 hrs by RNase/PI staining based flow cytometric analysis (reference value: 27.1%); type: functional

For `Cc1cc(N2CC[C@@H](C)[C@@H](N(C)c3ncnc4[nH]ccc34)C2)n2nc(SCc3ccc(C(F)(F)F)cc3)nc2n1`, the Activity [1] was “inactive”, the Activity (MGC-803 [2]) was “Dose-Dependent Effect” and the Activity (MGC-803 [3]) was 56.93%. For the same compound, the Activity (MGC-803 [4]) was 28.14%, the Activity (MGC-803 [5]) was 10.78% and the Activity (MGC-803 [6]) was 4%. For the same compound, the Activity (MGC-803 [7]) was 12.24%, the Activity (MGC-803 [8]) was “Active” and the Activity (MGC-803 [9]) was 3.5%. For the same compound, the Activity (MGC-803 [10]) was 56.74%, the Activity (MGC-803 [11]) was “Active” and the Activity (MGC-803 [12]) was 12.82%. The IC50 (BGC-823) was 23.3 µM, the Activity (MGC-803 [13]) was “Active” and the Activity (MGC-803 [14]) was 28%. For the same compound, the viability at 7.5 µM (MGC-803 [15]) was 22.1%, the Activity [16] was “Non-Toxic” and the viability at 5 µM (MGC-803 [17]) was 73.4%. The Activity (MGC-803 [18]) was 56.42%, the Activity [19] was “Non-Toxic” and the Activity (MGC-803 [20]) was 1.6%. The inhibition (MGC-803 [21]) was “Dose-Dependent Effect”, the Activity (MGC-803 [22]) was 39.1% and the Activity (MGC-803 [23]) was “Active”. The Activity (MGC-803 [24]) was “Active”, the IC50 (MGC-803 [25]) was 2.68 µM and the Activity [26] was “inactive”. The Activity (MGC-803 [27]) was 29.36%.
